Data set [1] deals with RAW264.7. Briefly: Antiinflammatory activity against mouse RAW264.7 cells assessed as reduction of LPS-induced NO production after 24 hrs. The class given is functional, cell-based. The settings on record: RAW264.7, 24 h. Put shortly: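 RAW 264.7 murine macrophages were grown in DMEM with 10% FBS, penicillin and streptomycin at 37 °C under 5% CO2. Cells were seeded at 1 × 10^5 per well and given 1.0 μg/mL LPS (E. coli 0111:B4) with or without compound for 24 h at 37 °C. Supernatant NO was read by Griess reagent (10 min, room temperature, dark) at OD 540 nm against a sodium nitrite standard curve. Indomethacin was the positive control; three parallel runs, mean ± SD.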

For data set [2], the system named is RAW264.7. Briefly: Cytotoxicity against mouse RAW264.7 cells assessed as cell survival at 80 uM after 24 hrs by MTT assay. The class given is cell-based. Conditions: raw264.7, 24 h. A digest of the protocol:
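Viability of RAW 264.7 murine macrophages was read by MTT assay. Cells were kept in DMEM with 10% FBS, 100 U/mL penicillin and 100 μg/mL streptomycin, humidified, 37 °C, 5% CO2.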

SMILES strings stand for the structures.

Our source for the IC50 and Activity values is ChEMBL document CHEMBL3425424, “Anti-inflammatory coumarin and benzocoumarin derivatives from Murraya alata” (J Nat Prod, 2015).

Take `COc1c(OC)c(CC(O)C(C)(C)O)c2oc(=O)ccc2c1OC` (centres undefined): the IC50 in data set [1] amounted to 12.4 µM. In addition, the Activity result in data set [2] is “Non-toxic”.

Regarding `CCOC(C)(C)[C@@H](O)Cc1c(OC)c(OC)c(OC)c2ccc(=O)oc12`, the IC50 in data set [1] was found to be 34.2 µM. For the same molecule, the Activity entry in data set [2] is recorded as “Non-toxic”.

For the molecule `COc1c(OC)c(/C=C/C(C)(C)O)c2oc(=O)ccc2c1OC`, in data set [1], the IC50 stood at 12.4 µM. The Activity result in data set [2] is on record as “Non-toxic”.

Turning to `COc1cc(OC)c2ccc(=O)oc2c1CC=C(C)C`, in data set [1], the IC50 stood at 33.1 µM. In addition, the Activity result in data set [2] was “Non-toxic”.

Regarding `COc1cc(OC)c2ccc(=O)oc2c1/C=C/C(C)C`, in data set [1], the IC50 was found to be 20.5 µM. Moreover, in data set [2], the Activity result is listed as “Non-toxic”.

As for `COc1ccc2ccc(=O)oc2c1CC=C(C)C` [OSTHOLE], the IC50 in data set [1] was 12.4 µM. In addition, the Activity entry in data set [2] is “Non-toxic”.

On to `C=C(C)[C@@H](O)Cc1c(OC)cc(OC)c2ccc(=O)oc12`, for which the IC50 in data set [1] came out at 12.4 µM. Besides, the Activity result in data set [2] is on record as “Non-toxic”.

Turning to `COc1cc(OC)c2ccc(=O)oc2c1CC(=O)C(C)C`, the IC50 in data set [1] worked out at 20.6 µM. Besides, in data set [2], the Activity result is “Non-toxic”.

With `CC(C)=CCc1cc2ccc(=O)oc2c2c1OC(C)(C)C=C2`, in data set [1], the concentration for half-maximal inhibition (IC50) came out at 12.4 µM. In addition, the Activity entry in data set [2] was “Non-toxic”.

Take `C=C(C)[C@H](O)[C@H](OCC)c1c(OC)ccc2ccc(=O)oc12`: in data set [1], the IC50 came out at 12.4 µM. For the same molecule, the Activity entry in data set [2] is listed as “Non-toxic”.

For `COc1ccc2ccc(=O)oc2c1` [HERNIARIN], in data set [1], the IC50 was 12.4 µM. The Activity entry in data set [2] was “Non-toxic”.

As to `COc1c(OC)c(CC=C(C)C)c2oc(=O)ccc2c1OC`, the IC50 in data set [1] is 12.4 µM. In addition, in data set [2], the Activity entry is listed as “Non-toxic”.

Turning to `COc1cc(OC)c2ccc(=O)oc2c1CC=O`, in data set [1], the IC50 amounted to 13.8 µM. In addition, the Activity result in data set [2] is listed as “Non-toxic”.

As for `COc1cc(OC)c2ccc(=O)oc2c1CC(C)(C)C(=O)O`, the IC50 in data set [1] came out at 12.4 µM. Further, in data set [2], the Activity result is reported as “Non-toxic”.

With `COc1cc(OC)c2ccc(=O)oc2c1C(=O)C(=O)C(C)C`, the IC50 in data set [1] turned out to be 12.4 µM. Moreover, the Activity result in data set [2] is “Non-toxic”.

`COc1cc(OC)c2ccc(=O)oc2c1C/C=C(\C)C=O`: the IC50 in data set [1] was 28.3 µM. The Activity entry in data set [2] is on record as “Non-toxic”.

For `CCOC(C)(C)C(O)Cc1c(OC)cc(OC)c2ccc(=O)oc12` (centres undefined), in data set [1], the IC50 was found to be 31.9 µM. Besides, in data set [2], the Activity entry is reported as “Non-toxic”.

As for `COc1cc(OC)c2ccc(=O)oc2c1C[C@@H](O)C(C)(C)O`, the IC50 in data set [1] came out at 12.4 µM. In data set [2], the Activity entry is listed as “Non-toxic”.

As to `COc1ccc2ccc(=O)oc2c1C(=O)C(=O)C(C)C`, the Activity entry in data set [2] was “Non-toxic”.

On to `COc1ccc2ccc(=O)oc2c1C(C=O)=C(C)C` [MURRALONGIN], for which the IC50 in data set [1] stood at 12.4 µM. Also, in data set [2], the Activity entry was “Non-toxic”.

As to `COc1ccc2ccc(=O)oc2c1C(O)C(=O)C(C)C` (centres undefined), the IC50 in data set [1] worked out at 12.4 µM. Besides, in data set [2], the Activity result is recorded as “Non-toxic”.

On to `C=C(C)[C@H](Cc1c(OC)ccc2ccc(=O)oc12)OO`, for which, in data set [1], the IC50 came out at 12.4 µM. The Activity result in data set [2] was “Non-toxic”.

As to `COc1cc2c(c3oc(=O)ccc13)C=CC(C)(C)O2`, in data set [1], the IC50 was 12.4 µM. In addition, the Activity result in data set [2] is recorded as “Non-toxic”.

As for `COc1ccc2c(c1)c(CC(=O)O)c(C)n2C(=O)c1ccc(Cl)cc1` [INDOMETHACIN], the IC50 in data set [1] came out at 6.3 µM.

For `C=C(C)/C=C/c1c(OC)cc(OC)c2ccc(=O)oc12`, in data set [1], the IC50 turned out to be 12.4 µM. In addition, the Activity entry in data set [2] was “Non-toxic”.

On to `COc1cc(OC)c2ccc(=O)oc2c1/C=C/C(C)=O`, for which the IC50 in data set [1] worked out at 6 µM. Besides, the Activity entry in data set [2] is listed as “Non-toxic”.

Regarding `C=C(C)C(O)C(OCC)c1c(OC)ccc2ccc(=O)oc12` (centres undefined), the IC50 in data set [1] is 43.3 µM. Besides, in data set [2], the Activity entry was “Non-toxic”.

Regarding `C=C(C)Cc1c(OC)cc(OC)c2ccc(=O)oc12`, the IC50 in data set [1] was 12.4 µM. The Activity entry in data set [2] was “Non-toxic”.

Consider `C=C(C)[C@H](O)[C@H](O)c1c(OC)ccc2ccc(=O)oc12` (relative stereo), for which, in data set [1], the IC50 is 12.4 µM. Further, the Activity result in data set [2] was “Non-toxic”.

As for `COc1cc2cc(C)ccc2c2oc(=O)ccc12`, the IC50 in data set [1] was determined as 12.4 µM. For the same molecule, the Activity entry in data set [2] is “Non-toxic”.

`C=C(C)/C=C\c1c(OC)cc(OC)c2ccc(=O)oc12`: the IC50 in data set [1] came out at 14.5 µM. For the same molecule, the Activity result in data set [2] is recorded as “Non-toxic”.

With `COc1cc(OC)c2ccc(=O)oc2c1CC(C)(C)C=O`, in data set [1], the half-inhibitory concentration (IC50) worked out at 12.4 µM. The Activity entry in data set [2] was “Non-toxic”.

As to `COc1cc2cc(COC(=O)CC(C)C)ccc2c2oc(=O)ccc12`, the IC50 in data set [1] worked out at 9.1 µM. The Activity result in data set [2] is “Non-toxic”.

For orientation: IC50 means the concentration that inhibits the measured activity by half.
